Source: ChEMBL document CHEMBL3044834, “Novel protoporphyrinogen oxidase inhibitors: 3H-pyrazolo[3,4-d][1,2,3]triazin-4-one derivatives” (J Agric Food Chem, 2008)

How the values were obtained:
Assay type in all cases: functional
Digitaria sanguinalis [1] = assay: Herbicidal activity against Digitaria sanguinalis (hairy crabgrass) assessed as inhibition of fresh weed plant weight at 1500 g/ha using post-emergence treatment protocol
Method in brief: (§1)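 Test compounds made up as emulsions by dissolving in 100 µL N,N-dimethylformamide, then adding a little Tween 20 and water. For post-emergence, weed seedlings at one leaf and one stem were sprayed at the same rates as the pre-emergence test. Fresh weight was recorded 15 days after treatment and expressed as percent inhibition versus controls. All treatments were run in triplicate.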

Amaranthus retroflexus [2] = assay: Herbicidal activity against Amaranthus retroflexus assessed as inhibition of fresh weed plant weight at 93.75 g/ha using pre-emergence treatment protocol
[3] = system: Brassica rapa subsp. oleifera; assay: Herbicidal activity against Brassica rapa subsp. oleifera assessed as inhibition of fresh weed plant weight at 187.5 g/ha using pre-emergence treatment protocol
Digitaria sanguinalis [4] = assay: Herbicidal activity against Digitaria sanguinalis (hairy crabgrass) assessed as inhibition of fresh weed plant weight at 375 g/ha using pre-emergence treatment protocol
Amaranthus retroflexus [5] = assay: Herbicidal activity against Amaranthus retroflexus assessed as inhibition of fresh weed plant weight at 750 g/ha using pre-emergence treatment protocol; method in brief: as §1
Amaranthus retroflexus [6] = assay: Herbicidal activity against Amaranthus retroflexus assessed as inhibition of fresh weed plant weight at 93.75 g/ha using post-emergence treatment protocol; method in brief: as §1
[7] = system: Brassica rapa subsp. oleifera; assay: Herbicidal activity against Brassica rapa subsp. oleifera assessed as inhibition of fresh weed plant weight at 375 g/ha using post-emergence treatment protocol; method in brief: as §1
Digitaria sanguinalis [8] = assay: Herbicidal activity against Digitaria sanguinalis (hairy crabgrass) assessed as inhibition of fresh weed plant weight at 22.5 g/ha using pre-emergence treatment protocol
Amaranthus retroflexus [9] = assay: Herbicidal activity against Amaranthus retroflexus assessed as inhibition of fresh weed plant weight at 750 g/ha using post-emergence treatment protocol; method in brief: as §1
Amaranthus retroflexus [10] = assay: Herbicidal activity against Amaranthus retroflexus assessed as inhibition of fresh weed plant weight at 45 g/ha using pre-emergence treatment protocol
[11] = system: Brassica rapa subsp. oleifera; assay: Herbicidal activity against Brassica rapa subsp. oleifera assessed as inhibition of fresh weed plant weight at 45 g/ha using pre-emergence treatment protocol
Echinochloa crus-galli [12] = assay: Herbicidal activity against Echinochloa crus-galli (barnyard grass) assessed as inhibition of fresh weed plant weight at 187.5 g/ha using pre-emergence treatment protocol; method in brief: as §1
Digitaria sanguinalis [13] = assay: Herbicidal activity against Digitaria sanguinalis (hairy crabgrass) assessed as inhibition of fresh weed plant weight at 750 g/ha using post-emergence treatment protocol; method in brief: as §1
Digitaria sanguinalis [14] = assay: Herbicidal activity against Digitaria sanguinalis (hairy crabgrass) assessed as inhibition of fresh weed plant weight at 93.75 g/ha using post-emergence treatment protocol; method in brief: as §1
Amaranthus retroflexus [15] = assay: Herbicidal activity against Amaranthus retroflexus assessed as inhibition of fresh weed plant weight at 1500 g/ha using pre-emergence treatment protocol
Digitaria sanguinalis [16] = assay: Herbicidal activity against Digitaria sanguinalis (hairy crabgrass) assessed as inhibition of fresh weed plant weight at 93.75 g/ha using pre-emergence treatment protocol
Amaranthus retroflexus [17] = assay: Herbicidal activity against Amaranthus retroflexus assessed as inhibition of fresh weed plant weight at 187.5 g/ha using post-emergence treatment protocol; method in brief: as §1
[18] = system: Brassica rapa subsp. oleifera; assay: Herbicidal activity against Brassica rapa subsp. oleifera assessed as inhibition of fresh weed plant weight at 1500 g/ha using pre-emergence treatment protocol
[19] = system: Brassica rapa subsp. oleifera; assay: Herbicidal activity against Brassica rapa subsp. oleifera assessed as inhibition of fresh weed plant weight at 750 g/ha using post-emergence treatment protocol; method in brief: as §1
Echinochloa crus-galli [20] = assay: Herbicidal activity against Echinochloa crus-galli (barnyard grass) assessed as inhibition of fresh weed plant weight at 45 g/ha using pre-emergence treatment protocol
Amaranthus retroflexus [21] = assay: Herbicidal activity against Amaranthus retroflexus assessed as inhibition of fresh weed plant weight at 187.5 g/ha using pre-emergence treatment protocol
[22] = system: Brassica rapa subsp. oleifera; assay: Herbicidal activity against Brassica rapa subsp. oleifera assessed as inhibition of fresh weed plant weight at 187.5 g/ha using post-emergence treatment protocol; method in brief: as §1
Amaranthus retroflexus [23] = assay: Herbicidal activity against Amaranthus retroflexus assessed as inhibition of fresh weed plant weight at 1500 g/ha using post-emergence treatment protocol; method in brief: as §1
Digitaria sanguinalis [24] = assay: Herbicidal activity against Digitaria sanguinalis (hairy crabgrass) assessed as inhibition of fresh weed plant weight at 187.5 g/ha using pre-emergence treatment protocol
Digitaria sanguinalis [25] = assay: Herbicidal activity against Digitaria sanguinalis (hairy crabgrass) assessed as inhibition of fresh weed plant weight at 375 g/ha using post-emergence treatment protocol; method in brief: as §1
Digitaria sanguinalis [26] = assay: Herbicidal activity against Digitaria sanguinalis (hairy crabgrass) assessed as inhibition of fresh weed plant weight at 187.5 g/ha using post-emergence treatment protocol; method in brief: as §1
Echinochloa crus-galli [27] = assay: Herbicidal activity against Echinochloa crus-galli (barnyard grass) assessed as inhibition of fresh weed plant weight at 93.75 g/ha using pre-emergence treatment protocol
[28] = system: Brassica rapa subsp. oleifera; assay: Herbicidal activity against Brassica rapa subsp. oleifera assessed as inhibition of fresh weed plant weight at 1500 g/ha using post-emergence treatment protocol; method in brief: as §1
Echinochloa crus-galli [29] = assay: Herbicidal activity against Echinochloa crus-galli (barnyard grass) assessed as inhibition of fresh weed plant weight at 375 g/ha using post-emergence treatment protocol; method in brief: as §1
[30] = system: Brassica rapa subsp. oleifera; assay: Herbicidal activity against Brassica rapa subsp. oleifera assessed as inhibition of fresh weed plant weight at 93.75 g/ha using pre-emergence treatment protocol
Echinochloa crus-galli [31] = assay: Herbicidal activity against Echinochloa crus-galli (barnyard grass) assessed as inhibition of fresh weed plant weight at 93.75 g/ha using post-emergence treatment protocol; method in brief: as §1
Echinochloa crus-galli [32] = assay: Herbicidal activity against Echinochloa crus-galli (barnyard grass) assessed as inhibition of fresh weed plant weight at 22.5 g/ha using pre-emergence treatment protocol; method in brief: as §1
Amaranthus retroflexus [33] = assay: Herbicidal activity against Amaranthus retroflexus assessed as inhibition of fresh weed plant weight at 22.5 g/ha using pre-emergence treatment protocol
Amaranthus retroflexus [34] = assay: Herbicidal activity against Amaranthus retroflexus assessed as inhibition of fresh weed plant weight at 375 g/ha using post-emergence treatment protocol; method in brief: as §1
[35] = system: Brassica rapa subsp. oleifera; assay: Herbicidal activity against Brassica rapa subsp. oleifera assessed as inhibition of fresh weed plant weight at 750 g/ha using pre-emergence treatment protocol
Echinochloa crus-galli [36] = assay: Herbicidal activity against Echinochloa crus-galli (barnyard grass) assessed as inhibition of fresh weed plant weight at 187.5 g/ha using post-emergence treatment protocol; method in brief: as §1
[37] = system: Brassica rapa subsp. oleifera; assay: Herbicidal activity against Brassica rapa subsp. oleifera assessed as inhibition of fresh weed plant weight at 93.75 g/ha using post-emergence treatment protocol; method in brief: as §1
Digitaria sanguinalis [38] = assay: Herbicidal activity against Digitaria sanguinalis (hairy crabgrass) assessed as inhibition of fresh weed plant weight at 1500 g/ha using pre-emergence treatment protocol
Echinochloa crus-galli [39] = assay: Herbicidal activity against Echinochloa crus-galli (barnyard grass) assessed as inhibition of fresh weed plant weight at 1500 g/ha using post-emergence treatment protocol; method in brief: as §1
Echinochloa crus-galli [40] = assay: Herbicidal activity against Echinochloa crus-galli (barnyard grass) assessed as inhibition of fresh weed plant weight at 750 g/ha using pre-emergence treatment protocol
[41] = system: Brassica rapa subsp. oleifera; assay: Herbicidal activity against Brassica rapa subsp. oleifera assessed as inhibition of fresh weed plant weight at 375 g/ha using pre-emergence treatment protocol
[42] = system: Brassica rapa subsp. oleifera; assay: Herbicidal activity against Brassica rapa subsp. oleifera assessed as inhibition of fresh weed plant weight at 22.5 g/ha using pre-emergence treatment protocol
Digitaria sanguinalis [43] = assay: Herbicidal activity against Digitaria sanguinalis (hairy crabgrass) assessed as inhibition of fresh weed plant weight at 750 g/ha using pre-emergence treatment protocol
Amaranthus retroflexus [44] = assay: Herbicidal activity against Amaranthus retroflexus assessed as inhibition of fresh weed plant weight at 375 g/ha using pre-emergence treatment protocol
Echinochloa crus-galli [45] = assay: Herbicidal activity against Echinochloa crus-galli (barnyard grass) assessed as inhibition of fresh weed plant weight at 375 g/ha using pre-emergence treatment protocol; method in brief: as §1
Echinochloa crus-galli [46] = assay: Herbicidal activity against Echinochloa crus-galli (barnyard grass) assessed as inhibition of fresh weed plant weight at 1500 g/ha using pre-emergence treatment protocol
Echinochloa crus-galli [47] = assay: Herbicidal activity against Echinochloa crus-galli (barnyard grass) assessed as inhibition of fresh weed plant weight at 750 g/ha using post-emergence treatment protocol; method in brief: as §1
Digitaria sanguinalis [48] = assay: Herbicidal activity against Digitaria sanguinalis (hairy crabgrass) assessed as inhibition of fresh weed plant weight at 45 g/ha using pre-emergence treatment protocol

C=CCN1C(=O)COc2cc(F)c(-n3nnc4c(cnn4CC=C)c3=O)cc21
inhibition at 1500 g/ha (Digitaria sanguinalis [1]): 31.2% | inhibition at 93.75 g/ha (Amaranthus retroflexus [2]): 100% | inhibition at 187.5 g/ha [3]: 93.3% | inhibition at 375 g/ha (Digitaria sanguinalis [4]): 51% | inhibition at 750 g/ha (Amaranthus retroflexus [5]): 100% | inhibition at 93.75 g/ha (Amaranthus retroflexus [6]): 19% | inhibition at 375 g/ha [7]: 95.3% | inhibition at 22.5 g/ha (Digitaria sanguinalis [8]): 4.9% | inhibition at 750 g/ha (Amaranthus retroflexus [9]): 85.1% | inhibition at 45 g/ha (Amaranthus retroflexus [10]): 82.8% | inhibition at 45 g/ha [11]: 40.7% | inhibition at 187.5 g/ha (Echinochloa crus-galli [12]): 34.4% | inhibition at 750 g/ha (Digitaria sanguinalis [13]): 4.2% | inhibition at 93.75 g/ha (Digitaria sanguinalis [14]): 0% | inhibition at 1500 g/ha (Amaranthus retroflexus [15]): 100% | inhibition at 93.75 g/ha (Digitaria sanguinalis [16]): 20.4% | inhibition at 187.5 g/ha (Amaranthus retroflexus [17]): 30.6% | inhibition at 1500 g/ha [18]: 100% | inhibition at 750 g/ha [19]: 100% | inhibition at 45 g/ha (Echinochloa crus-galli [20]): 7.4% | inhibition at 187.5 g/ha (Amaranthus retroflexus [21]): 100% | inhibition at 187.5 g/ha [22]: 55.6% | inhibition at 1500 g/ha (Amaranthus retroflexus [23]): 100% | inhibition at 187.5 g/ha (Digitaria sanguinalis [24]): 26.5% | inhibition at 375 g/ha (Digitaria sanguinalis [25]): 0% | inhibition at 187.5 g/ha (Digitaria sanguinalis [26]): 0% | inhibition at 93.75 g/ha (Echinochloa crus-galli [27]): 10% | inhibition at 1500 g/ha [28]: 100% | inhibition at 375 g/ha (Echinochloa crus-galli [29]): 23.2% | inhibition at 93.75 g/ha [30]: 60.4% | inhibition at 93.75 g/ha (Echinochloa crus-galli [31]): 0.2% | inhibition at 22.5 g/ha (Echinochloa crus-galli [32]): 5.4% | inhibition at 22.5 g/ha (Amaranthus retroflexus [33]): 3.4% | inhibition at 375 g/ha (Amaranthus retroflexus [34]): 53.7% | inhibition at 750 g/ha [35]: 100% | inhibition at 187.5 g/ha (Echinochloa crus-galli [36]): 14.2% | inhibition at 93.75 g/ha [37]: 19.6% | inhibition at 1500 g/ha (Digitaria sanguinalis [38]): 92.3% | inhibition at 1500 g/ha (Echinochloa crus-galli [39]): 89.3% | inhibition at 750 g/ha (Echinochloa crus-galli [40]): 89.2% | inhibition at 375 g/ha [41]: 100% | inhibition at 22.5 g/ha [42]: 12.7% | inhibition at 750 g/ha (Digitaria sanguinalis [43]): 67.4% | inhibition at 375 g/ha (Amaranthus retroflexus [44]): 100% | inhibition at 375 g/ha (Echinochloa crus-galli [45]): 47.4% | inhibition at 1500 g/ha (Echinochloa crus-galli [46]): 96.5% | inhibition at 750 g/ha (Echinochloa crus-galli [47]): 49.9% | inhibition at 45 g/ha (Digitaria sanguinalis [48]): 17.1%
